According to ChEMBL document CHEMBL1155724, “Novel cytotoxic annonaceous acetogenins from Annona muricata” (J Nat Prod, 2001):
≈ marks a conversion by molar mass, not a printed value.

Legend:
HepG2 = experiment: Cytotoxicity against human HepG2 cells after 12 days by methylene blue colorimetric method; format: functional, cell-based; conditions: HepG2, 288 h
How it was run: (§1)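 Hep G2 and HBV-transfected Hep G2 (Hep 2,2,15) cells were grown in RPMI 1640 or DMEM with 10% FCS, 100 units/mL penicillin and 100 µg/mL streptomycin, at 37 °C in humidified 5% CO2. Viability was measured by methylene blue staining, read at 592 nm. IC50 is the concentration giving 50% lower absorbance than drug-free controls.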

[1] = Cytotoxicity against human HepG2(2.2.15) cells after 12 days by methylene blue colorimetric method; format: functional, cell-based; conditions: HepG2 2.2.15, 288 h; how it was run: as §1

SMILES | IC50 (HepG2) [µg/mL] | IC50 [1] [µg/mL]
CCCCCCCCCCCC[C@@H](O)[C@H]1CC[C@@H]([C@@H](O)CCCCC(=O)CCCCCCCC2=C[C@H](C)OC2=O)O1 [COROSSOLONE] | 0.48 (≈ 0.829 µM) | 0.284 (≈ 0.491 µM)
CCCCCCCC(O)C(O)CC[C@H](O)[C@@H]1CC[C@@H](CCCCCCCCCC[C@@H](O)CC2=C[C@H](C)OC2=O)O1 (stereo partly specified) [MURICIN D] | 0.00066 (≈ 0.00116 µM) | 0.048 (≈ 0.0844 µM)
CCCCCCCCCCCC[C@@H](O)[C@H]1CC[C@H]([C@H](O)CCCC[C@H](O)CCCCCCCC2=C[C@H](C)OC2=O)O1 [COROSSOLINE] | 0.353 (≈ 0.608 µM) | 0.234 (≈ 0.403 µM)
CCCCCC(O)C(O)CCCCCC[C@@H](O)[C@H]1CC[C@H](CCCCCCCCCC[C@@H](O)CC2=C[C@H](C)OC2=O)O1 (stereo partly specified) [MURICIN A] | – | 0.00513 (≈ 0.00859 µM)
COc1cccc2c1C(=O)c1c(O)c3c(c(O)c1C2=O)C[C@@](O)(C(=O)CO)C[C@@H]3O[C@H]1C[C@H](N)[C@H](O)[C@H](C)O1 [DOXORUBICIN] | – | 0.45 (≈ 0.828 µM)
CCCCC(O)C(O)C/C=C\CC[C@H](O)[C@@H]1CC[C@@H](CCCCCCCCCCCC[C@@H](O)CC2=C[C@H](C)OC2=O)O1 (stereo partly specified) [MURICIN F] | 0.0428 (≈ 0.0719 µM) | 0.00386 (≈ 0.00649 µM)
CCCCCC(O)C(O)CCCCCC[C@H](O)[C@@H]1CC[C@H](CCCCCCCCCC[C@H](O)CC2=C[C@H](C)OC2=O)O1 (stereo partly specified) [MURICIN B] | – | 0.00429 (≈ 0.00719 µM)
CCCCCCCC(O)C(O)CC[C@H](O)[C@@H]1CC[C@H](CCCCCCCCCCCC[C@@H](O)CC2=C[C@H](C)OC2=O)O1 (stereo partly specified) [MURICIN C] | – | 0.00387 (≈ 0.00648 µM)
CCCCCCCCCCCCC(O)C(O)CCC(O)C1CCC(CCCCCCC[C@@H](O)CC2=C[C@H](C)OC2=O)O1 (mixture of isomers) [MURICATETROCIN A/B] | 0.0495 | 0.00483
CCCCCCCCCCCCCC[C@@H](O)[C@H]1CC[C@H]([C@H](O)CC[C@H](O)CCCCCCCC2=C[C@H](C)OC2=O)O1 [LONGIFOLICIN] | 0.000404 (≈ 0.000695 µM) | 0.0049 (≈ 0.00844 µM)
